# Measured values reported in ChEMBL document CHEMBL5058577, “EUbOPEN Chemogenomics Library 2 (Multiplex)” (2022).
# System: HEK-293T
# Experiment: Multiplex assay against HEK293T
# Format: toxicity, cell-based
# Settings: human
# In short: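 On a CQ1 microscope at 37°C and 5% CO2, live cells were imaged after compound addition. They had been stained at seeding with Hoechst33342, BioTracker Green Microtubule Cytoskeleton Dye, MitoTracker Red and Annexin V Alexa Fluor 680. CellPathfinder machine-learning gating assigned cells to Hoechst high-intensity objects or normal cells, normal cells to healthy, pyknosed or fragmented nuclei, and pyknosed cells to mitotic or apoptotic. Tubulin, mitochondrial-mass and membrane-permeability phenotypes are per cents of healthy-nucleus cells.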
# [1] = 12 h, 1 µM, compound concentration 1 uM, replicate 1
# [2] = 12 h, 1 µM, compound concentration 1 uM, replicate 2
# [3] = 12 h, 10 µM, compound concentration 10 uM, replicate 1
# [4] = 12 h, 10 µM, compound concentration 10 uM, replicate 2
# [5] = 24 h, 1 µM, compound concentration 1 uM, replicate 1
# [6] = 24 h, 1 µM, compound concentration 1 uM, replicate 2
# [7] = 24 h, 10 µM, compound concentration 10 uM, replicate 1
# [8] = 24 h, 10 µM, compound concentration 10 uM, replicate 2
# [9] = 48 h, 1 µM, compound concentration 1 uM, replicate 1
# [10] = 48 h, 1 µM, compound concentration 1 uM, replicate 2
# [11] = 48 h, 10 µM, compound concentration 10 uM, replicate 1
# [12] = 48 h, 10 µM, compound concentration 10 uM, replicate 2
structure (smiles),measurement,setting,value
Cn1cc(C(=O)OCC2CCN(CCNS(C)(=O)=O)CC2)c2ccccc21,Population Apoptotic (%),[1],39%
same,Population Fragmented Nuclei (%),[1],5%
same,Population Healthy Nuclei (%),[1],83%
same,Population Hoechst High Intensity Objects (%),[1],7%
same,Population Membrane Permeable-Phenotype (%),[1],0%
same,Population Mitochondria Different-Phenotype (%),[1],35%
same,Population Mitotic Cells (%),[1],60%
same,Population Normal (%),[1],92%
same,Population Pyknosed Nuclei (%),[1],10%
same,Population Tubulin-Different-Phenotype (%),[1],22%
same,Total Cell Count,[1],466
same,Population Apoptotic (%),[2],56%
same,Population Fragmented Nuclei (%),[2],9%
same,Population Healthy Nuclei (%),[2],76%
same,Population Hoechst High Intensity Objects (%),[2],8%
same,Population Mitochondria Different-Phenotype (%),[2],62%
same,Population Mitotic Cells (%),[2],43%
same,Population Normal (%),[2],91%
same,Population Pyknosed Nuclei (%),[2],14%
same,Population Tubulin-Different-Phenotype (%),[2],28%
same,Total Cell Count,[2],248
same,Population Apoptotic (%),[3],47%
same,Population Fragmented Nuclei (%),[3],10%
same,Population Healthy Nuclei (%),[3],73%
same,Population Hoechst High Intensity Objects (%),[3],6%
same,Population Membrane Permeable-Phenotype (%),[3],0%
same,Population Mitochondria Different-Phenotype (%),[3],55%
same,Population Mitotic Cells (%),[3],52%
same,Population Normal (%),[3],93%
same,Population Pyknosed Nuclei (%),[3],15%
same,Population Tubulin-Different-Phenotype (%),[3],53%
same,Total Cell Count,[3],479
same,Population Apoptotic (%),[4],43%
same,Population Healthy Nuclei (%),[4],71%
same,Population Hoechst High Intensity Objects (%),[4],10%
same,Population Mitochondria Different-Phenotype (%),[4],73%
same,Population Mitotic Cells (%),[4],56%
same,Population Normal (%),[4],89%
same,Population Pyknosed Nuclei (%),[4],18%
same,Population Tubulin-Different-Phenotype (%),[4],47%
same,Total Cell Count,[4],393
same,Population Apoptotic (%),[5],29%
same,Population Fragmented Nuclei (%),[5],6%
same,Population Healthy Nuclei (%),[5],82%
same,Population Hoechst High Intensity Objects (%),[5],4%
same,Population Membrane Permeable-Phenotype (%),[5],1%
same,Population Mitochondria Different-Phenotype (%),[5],21%
same,Population Mitotic Cells (%),[5],70%
same,Population Normal (%),[5],95%
same,Population Pyknosed Nuclei (%),[5],10%
same,Population Tubulin-Different-Phenotype (%),[5],16%
same,Total Cell Count,[5],650
same,Population Apoptotic (%),[6],48%
same,Population Fragmented Nuclei (%),[6],12%
same,Population Healthy Nuclei (%),[6],76%
same,Population Hoechst High Intensity Objects (%),[6],5%
same,Population Membrane Permeable-Phenotype (%),[6],0%
same,Population Mitochondria Different-Phenotype (%),[6],42%
same,Population Mitotic Cells (%),[6],51%
same,Population Normal (%),[6],94%
same,Population Tubulin-Different-Phenotype (%),[6],17%
same,Total Cell Count,[6],283
same,Population Apoptotic (%),[7],35%
same,Population Fragmented Nuclei (%),[7],11%
same,Population Healthy Nuclei (%),[7],74%
same,Population Hoechst High Intensity Objects (%),[7],5%
same,Population Membrane Permeable-Phenotype (%),[7],1%
same,Population Mitochondria Different-Phenotype (%),[7],43%
same,Population Mitotic Cells (%),[7],64%
same,Population Normal (%),[7],94%
same,Population Pyknosed Nuclei (%),[7],13%
same,Population Tubulin-Different-Phenotype (%),[7],50%
same,Total Cell Count,[7],587
same,Population Apoptotic (%),[8],48%
same,Population Fragmented Nuclei (%),[8],10%
same,Population Healthy Nuclei (%),[8],79%
same,Population Hoechst High Intensity Objects (%),[8],6%
same,Population Membrane Permeable-Phenotype (%),[8],0%
same,Population Mitochondria Different-Phenotype (%),[8],56%
same,Population Mitotic Cells (%),[8],51%
same,Population Normal (%),[8],93%
same,Population Pyknosed Nuclei (%),[8],9%
same,Population Tubulin-Different-Phenotype (%),[8],37%
same,Total Cell Count,[8],491
same,Population Apoptotic (%),[9],25%
same,Population Fragmented Nuclei (%),[9],12%
same,Population Healthy Nuclei (%),[9],78%
same,Population Hoechst High Intensity Objects (%),[9],3%
same,Population Membrane Permeable-Phenotype (%),[9],1%
same,Population Mitochondria Different-Phenotype (%),[9],12%
same,Population Mitotic Cells (%),[9],74%
same,Population Normal (%),[9],96%
same,Population Pyknosed Nuclei (%),[9],8%
same,Population Tubulin-Different-Phenotype (%),[9],10%
same,Total Cell Count,[9],1090
same,Population Apoptotic (%),[10],44%
same,Population Fragmented Nuclei (%),[10],11%
same,Population Healthy Nuclei (%),[10],82%
same,Population Hoechst High Intensity Objects (%),[10],4%
same,Population Membrane Permeable-Phenotype (%),[10],3%
same,Population Mitochondria Different-Phenotype (%),[10],23%
same,Population Mitotic Cells (%),[10],55%
same,Population Normal (%),[10],95%
same,Population Pyknosed Nuclei (%),[10],6%
same,Population Tubulin-Different-Phenotype (%),[10],11%
same,Total Cell Count,[10],490
same,Population Apoptotic (%),[11],38%
same,Population Fragmented Nuclei (%),[11],16%
same,Population Healthy Nuclei (%),[11],77%
same,Population Hoechst High Intensity Objects (%),[11],6%
same,Population Membrane Permeable-Phenotype (%),[11],1%
same,Population Mitochondria Different-Phenotype (%),[11],31%
same,Population Mitotic Cells (%),[11],61%
same,Population Normal (%),[11],93%
same,Population Pyknosed Nuclei (%),[11],6%
same,Population Tubulin-Different-Phenotype (%),[11],28%
same,Total Cell Count,[11],883
same,Population Fragmented Nuclei (%),[12],13%
same,Population Healthy Nuclei (%),[12],79%
same,Population Hoechst High Intensity Objects (%),[12],4%
same,Population Membrane Permeable-Phenotype (%),[12],0%
same,Population Mitochondria Different-Phenotype (%),[12],37%
same,Population Normal (%),[12],95%
same,Population Tubulin-Different-Phenotype (%),[12],26%
same,Total Cell Count,[12],758
